Screening data as filed in PubChem.
E-sel inducer – induces E-selectin expression in human endothelial cells; P16581; HUVEC E-selectin immunofluorescence imaging; normalized: neutral wells 0, TNF-alpha wells 100; activation, % at 7.58 µM; 260,000 tested, 0.37% active;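 active = mean E-selectin-positive cell signal at least 10% of the positive control, reached in at least 60% of replicates, without over 20% cell loss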
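assay system = HUVEC, human umbilical vein endothelial cells | input = 3,000 HUVEC seeded per well | medium = EGM-2 growth medium on 0.1% gelatin-coated wells | dosing = one compound dose added by pin transfer | signal = immunofluorescence imaging | read-out basis = % PE-positive cells | control set = TNF-alpha, DMSO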
RAD54 branch – blocks human RAD54 Holliday junction branch migration; Q92698; FAM/BHQ fluorescence; inhibition, % at 10.4 µM; 360,000 tested, 0.14% active; AID 602329;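 active = mean normalized replicate activity at least 40 and at least half of replicates scoring 40 or more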;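 also: 0% = median of neutral control wells and 100% = median of positive control wells; inhibitors cause a drop in the FAM fluorescence signal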
AF4-AF9 inh – blocks AF4 peptide binding to human AF9 | P42568 | AlphaScreen, biotin-AF4 peptide binding to FLAG-AF9 | inhibition, % at 10 µM | 350,000 tested, 0.47% active;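 active = every replicate reaching a set inhibition limit, whatever the replicate mean, cut at about 25% in these data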;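 also: 0% = plate neutral control median and 100% = total signal loss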
INS-1E GSIS act – GLuc luminescence reporter in INS-1E cells, primary screen for activators of glucose-dependent secretion of insulin; INS-1E GLuc reporter insulin secretion, 2-3 h; activation, % at 16.6 µM; 370,000 tested, 0.61% active;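 active = lowest replicate activation of at least 40%, so every replicate reaches that level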;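 also: 0% = median of neutral control wells and 100% = median of IBMX positive control wells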
Ecoli rRNA inh – selective bacterial rRNA inhibition in E. coli; E. coli WT GFP vs humanized-ribosome RFP mutants, fluorescence, 24 h; stronger effect = lower value; DMSO median 0, no signal -100; GFP signal change (wild-type ribosome), % (test concentration not listed); 350,000 tested, 1.6% active; AID 720706;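 active = significant combined selectivity score with lowered wild-type GFP, culture density cut under 30%, mutant RFP and density less affected; inactive = any of these conditions unmet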
RAD52 inh – blocks human RAD52 DNA annealing; inhibition, % at 18.7 µM; 360,000 tested, 0.46% active; AID 651710; P43351; recombinant RAD52 DNA annealing, FRET fluorescence;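 active = every replicate showing at least 50% inhibition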
Target sequence (P43351 whole entry, looked up): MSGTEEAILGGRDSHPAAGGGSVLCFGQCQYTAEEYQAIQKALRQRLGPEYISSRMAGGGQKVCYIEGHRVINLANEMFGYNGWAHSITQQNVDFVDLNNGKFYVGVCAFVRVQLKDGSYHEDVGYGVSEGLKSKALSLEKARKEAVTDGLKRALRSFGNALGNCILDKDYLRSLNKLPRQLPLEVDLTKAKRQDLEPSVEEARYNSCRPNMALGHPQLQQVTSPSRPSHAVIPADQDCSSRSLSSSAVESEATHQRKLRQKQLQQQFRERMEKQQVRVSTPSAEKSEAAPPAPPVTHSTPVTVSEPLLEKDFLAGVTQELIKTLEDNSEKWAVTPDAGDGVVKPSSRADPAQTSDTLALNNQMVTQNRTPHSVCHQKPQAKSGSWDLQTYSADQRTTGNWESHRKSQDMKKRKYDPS
* marks the source's active call; other numbers are inactive results; ? = inconclusive; · = no result shown. Hits are enriched below; roughly 2.6% of the tested compounds scored in any of these assays.

SMILES	E-sel inducer	RAD54 branch	AF4-AF9 inh	INS-1E GSIS act	Ecoli rRNA inh	RAD52 inh
O=C(C[C@@H]1C[C@H]2c3cc(NC(=O)NC4CCCCC4)ccc3O[C@H]2[C@H](CO)O1)NCC(F)(F)F	0	1	0	10	-2	3
CC(C)c1ccc(NC(=O)Nc2nc(C(N)C3CCCCC3)cs2)cc1 (stereo unspecified)	1	-2	?	-29	-62	-62
COc1ccc(-c2nn(-c3ccccc3)cc2/C=C/C(=O)N2CCOCC2)cc1OC	·	·	5	-7	-24*	-6
CC(=O)OCC1=C(C(=O)O)N2C(=O)C(NC(=O)c3ccc(COc4cccc(Cl)c4Cl)o3)C2SC1 (stereo unspecified)	4	-4	-8	-28	-26*	-14
COc1ccc(C2C(C(=O)c3cccs3)=C(O)C(=O)N2c2cccc(C)n2)cc1 (stereo unspecified)	0	·	-6	15	-18*	-12
CC(C)(C)S(=O)N1Cc2cc(C(=O)NCc3ccc4c(c3)OCO4)nc(-c3cccc(-c4cccc(F)c4)c3)c2[C@@H]1CCO (stereo partly specified)	0	·	0	-4	5	-58
O=C(O)C1C2C=CC(C2)C1C(=O)Nc1ccc2c(c1)OCCO2 (stereo unspecified)	·	1	·	·	·	·
CO[C@@H]1CN(C)C(=O)c2cc(NC(=O)c3ccc(F)cc3)ccc2OC[C@H](C)N(C(=O)CN(C)C)C[C@@H]1C	0	9	3	-10	1	-9
O=C(CSc1nnc(-c2ccncc2)n1Cc1ccco1)c1ccc(Cl)cc1	·	3	·	-35	-20*	-15
Cc1ccc(CSCC(=O)N(C)CC(=O)Nc2ccccc2Cl)cc1	0	·	-1	-5	-21*	-1
C[C@H](CO)N1C[C@H](C)[C@H](CN(C)C(=O)C2CC2)Oc2cc(-c3ccc(C(=O)N(C)C)cc3)ccc2S1(=O)=O	0	·	·	10	1	·
CS(=O)(=O)c1sc(C#N)c2c1C(=O)CC(c1ccccc1)C2 (stereo unspecified)	1	11	·	64	-26*	1
Cc1noc(C)c1S(=O)(=O)Nc1ccc2c(c1)C(=O)N([C@H](C)CO)C[C@H](C)[C@H](CN(C)S(=O)(=O)c1ccc(F)cc1)OCCCC[C@@H](C)O2	0	-5	-1	-3	1	81*
C[C@H]1CN([C@@H](C)CO)C(=O)c2cccc(NC(=O)C3CCOCC3)c2O[C@H]1CN(C)Cc1ccc(C(=O)O)cc1	-1	-2	1	-3	0	18
C[C@@H]1CN([C@@H](C)CO)C(=O)CCCn2cc(nn2)CO[C@@H]1CN(C)C(=O)Cc1ccccc1	0	·	·	2	-1	·
COCCCN(C(=O)c1ccco1)c1nc(-c2ccc(OC)cc2)cs1	·	0	1	-4	-25	-14
COC(=O)C[C@@H]1C=C[C@H](NS(=O)(=O)c2ccc(OC)cc2)[C@@H](CO)O1	0	7	0	7	-2	-12
Oc1ccccc1-c1cc(C(F)(F)C(F)F)nc(-c2ccccc2)n1	·	-1	·	112*	·	·
COc1ccc(NC(=O)N(C)C[C@H]2Oc3c(NC(=O)c4nc5ccccc5s4)cccc3C(=O)N([C@H](C)CO)C[C@@H]2C)cc1	0	4	-2	-12	-1	2
CN1c2ccccc2-c2nc3ccccc3n2C1c1ccncc1 (stereo unspecified)	·	-2	·	13	-23*	-5
CC1(C(=O)NS(=O)(=O)c2ccc(C#N)cc2)CCN1C(=O)C1(c2ccccc2)CCCC1 (stereo unspecified)	0	9	-1	99*	-4	-8
COc1cccc(C(=O)Nc2nnc(-c3cccs3)o2)c1	0	-2	45*	10	-58	-20
COc1ccc(S(=O)(=O)Nc2cccc3c2O[C@H](CN(C)C(=O)Nc2c(C)noc2C)[C@@H](C)CN([C@@H](C)CO)C3=O)cc1	32*	-9	-1	3	5	7
O=C(NC(=S)Nc1ccc(S(=O)(=O)Nc2nccs2)cc1)c1ccccc1	0	-2	·	8	·	·
CN(CC(=O)Nc1cccc(F)c1)CC(=O)N1CCc2ccccc21	182*	7	0	-9	-8	-10
